Source: PubChem BioAssay
A selection: hits, their analogues and other compounds. The true share with any hit is near 1%.
Lipid droplet = inhibitors of hepatocyte lipid droplet formation, primary screen, imaging, high-throughput imaging, BODIPY stain; AML12 mouse hepatocytes, oleate lipid droplets; inhibition, % at 6.5 µM; actives 0.4% (n = 240,000); AID 1656, 2009;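 active means lipid droplet intensity inhibited by at least 50%, with more than 500 cells counted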
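Technique: fluorescence imaging, 20x objective, two fields per well / Assay system: AML12 hepatocytes (mouse) / Measure: % inhibition of lipid droplet signal / Doses: 6.5 µM single-point dosing / Incubation: overnight exposure / Reagent: 100 µM oleic acid challenge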
CTSL1 counter = Fasciola hepatica cathepsin L1 inhibitors, primary screen, counter-screen for PFM18AAP inhibitor project, biochemical, QFRET, fluorogenic peptide substrate; AID 1906, 2009; actives 0.49% (n = 300,000); inhibition, % at 5.96 µM; recombinant F. hepatica cathepsin L1, Z-Leu-Arg-MCA fluorescence;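 active means inhibition above the mean of all tested compounds plus 3 SD, set per screening campaign, cut at about 17% in these data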;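 further: 0% = plate median of test compound wells and 100% = 1 µM Z-Phe-Ala-diazomethylketone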
pCIP destab = p/CIP-EGFP fusion destabilizers, primary screen, fluorescence, F442A cells; decrease of EGFP signal, % at 10 µM; AID 1984, 2009; actives 0.01% (n = 290,000); 16 h; Q05BA5;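 active means EGFP signal decrease of at least 30% at 10 µM or well 3 SD below plate mean, unless failing retest; inactive means the rest, including hits failing retest or dose response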
Target sequence (Q05BA5 1-1403): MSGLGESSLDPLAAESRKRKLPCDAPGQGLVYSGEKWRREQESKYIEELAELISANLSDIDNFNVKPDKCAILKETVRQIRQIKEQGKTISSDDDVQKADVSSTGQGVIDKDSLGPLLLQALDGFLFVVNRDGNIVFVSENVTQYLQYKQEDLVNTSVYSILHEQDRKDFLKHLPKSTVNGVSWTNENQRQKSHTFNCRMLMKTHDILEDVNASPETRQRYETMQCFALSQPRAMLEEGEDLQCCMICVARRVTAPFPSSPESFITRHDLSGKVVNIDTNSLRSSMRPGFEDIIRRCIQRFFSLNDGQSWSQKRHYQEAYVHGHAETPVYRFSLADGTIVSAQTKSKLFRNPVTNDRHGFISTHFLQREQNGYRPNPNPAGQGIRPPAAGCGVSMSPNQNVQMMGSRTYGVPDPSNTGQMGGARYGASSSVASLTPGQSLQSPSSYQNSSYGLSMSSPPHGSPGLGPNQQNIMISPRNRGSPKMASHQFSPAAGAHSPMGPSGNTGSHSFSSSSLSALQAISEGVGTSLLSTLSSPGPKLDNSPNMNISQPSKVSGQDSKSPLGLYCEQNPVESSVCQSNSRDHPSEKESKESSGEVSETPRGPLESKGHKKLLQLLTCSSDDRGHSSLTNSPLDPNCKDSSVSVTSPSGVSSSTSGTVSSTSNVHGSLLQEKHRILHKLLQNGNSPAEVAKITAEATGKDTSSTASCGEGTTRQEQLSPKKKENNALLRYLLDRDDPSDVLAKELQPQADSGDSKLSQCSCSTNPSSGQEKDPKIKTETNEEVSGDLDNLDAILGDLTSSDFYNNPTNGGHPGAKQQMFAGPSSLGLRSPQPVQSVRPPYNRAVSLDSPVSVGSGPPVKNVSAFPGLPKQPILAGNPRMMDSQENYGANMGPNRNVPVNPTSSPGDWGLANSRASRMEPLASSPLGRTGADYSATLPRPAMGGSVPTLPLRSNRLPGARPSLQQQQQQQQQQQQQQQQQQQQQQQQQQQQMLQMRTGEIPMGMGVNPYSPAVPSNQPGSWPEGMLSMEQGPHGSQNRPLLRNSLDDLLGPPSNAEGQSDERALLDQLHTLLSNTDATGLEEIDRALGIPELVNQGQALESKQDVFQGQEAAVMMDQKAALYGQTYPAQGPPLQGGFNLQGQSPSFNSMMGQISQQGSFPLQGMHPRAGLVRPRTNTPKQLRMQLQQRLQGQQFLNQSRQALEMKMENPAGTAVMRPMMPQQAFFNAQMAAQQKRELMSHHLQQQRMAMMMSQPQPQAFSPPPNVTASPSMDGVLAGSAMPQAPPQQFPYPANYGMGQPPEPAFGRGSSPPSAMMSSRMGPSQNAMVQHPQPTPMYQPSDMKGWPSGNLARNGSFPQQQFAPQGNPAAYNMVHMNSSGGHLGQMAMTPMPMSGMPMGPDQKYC
Arr AP2 block = inhibitors of beta-arrestin/AP2 binding, primary screen, biochemical, GPCR trafficking, flow cytometry | FITC-arrestin peptide / GST-AP2 beads; AP2 beta2 appendage carries R879A mutation | inhibition, % at 10 µM | actives 0.31% (n = 340,000);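 active means inhibition above a set limit, near 3 SD of compounds lacking own fluorescence, cut at about 54% in these data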;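 further: plate controls were DMSO wells for no effect and 5 µM unlabelled arrestin peptide for full effect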
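Assay system: GST-AP2 R879A bound to glutathione beads, E. coli-expressed; Medium: PBS with 0.05% Tween 20 and 0.1% BSA; Also added: fluorescein-tagged arrestin peptide at 50 nM final; Timing: 12 min plus 1 h, RT; Measured by: flow cytometry, FL1 (488/535 nm); Evaluation: percent drop in bead-associated FITC signal.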
Hep lipid conf = hepatocyte lipid droplet accumulation inhibitors, confirmation, imaging, AML12 mouse hepatocytes, single concentration, high-content | shares compounds with Lipid droplet | inhibition, % at 5.2 µM | actives 65% (n = 870) | BODIPY lipid droplet imaging; droplets induced with 100 µM oleic acid | AID 463183, 2010;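 active means inhibition of lipid droplet metric at least 50%, with more than 300 cells in each of four replicates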;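 further: plate controls were DMSO with oleic acid for no effect and 5 µM Triacsin-C for full effect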
AML12 tox img = AML12 hepatocyte cytotoxicity, counter-screen for hepatic lipid droplet formation project, imaging, DAPI nuclear morphology imaging; shares compounds with Lipid droplet; AML12 mouse hepatocytes; hits give high values; cells fed 100 µM oleate overnight; z-score at 5 µM; actives 3% (n = 870); AID 463200, 2010; in the data active means z-score above about 6.3;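 further: compound exposure lasted overnight at 37 °C before fixation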
AML12 tox conf = AML12 hepatocyte cytotoxicity, confirmation, cytotoxicity control for hepatic lipid droplet formation project, cell-based, single concentration. 530 tested, under 10 active. AID 463219, 2010. AML12 mouse hepatocyte viability, ATP luminescence; cells loaded with 100 µM oleic acid. shares compounds with Lipid droplet. cytotoxicity, % at 50 µM;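 active means cytotoxicity above 50% in each of four replicates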;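 further: compound exposure lasted overnight at 37 °C before the ATP read; 0% = DMSO-treated cells and 100% = wells with no cells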
Active calls of the source: *; . = not tested or not shown.

SMILES | Lipid droplet | CTSL1 counter | pCIP destab | Arr AP2 block | Hep lipid conf | AML12 tox img | AML12 tox conf
CCCCOc1ccc(-c2ncc([N+](=O)[O-])cn2)cc1 | 51* | -5 | 0 | 8 | 19 | 0.84 | .
COC(=O)c1ccc(-c2ccco2)n1Cc1nc(-c2ccc(OC)c(OC)c2)oc1C | -19 | 19* | -4 | 22 | . | . | .
CN(C1=C(N2CCOCC2)C(=O)c2ccccc2C1=O)c1ccccc1 | -17 | 62* | 2 | 6 | . | . | .
COc1cccc(NC(=O)N2CCCC(C(=O)Nc3ccccc3OC)C2)c1 (stereo not drawn) | . | -3 | 7 | 15 | . | . | .
COC(=O)c1c(N2C(=O)[C@H]3[C@@H](C2=O)[C@]2(C(=O)Nc4c(C)cc(C)cc42)N2CCC[C@@H]32)sc(C)c1C | 68* | 10 | -1 | 1 | 32 | 0.064 | .
O=C(CSc1nnc(COc2ccccc2)n1-c1ccccc1)c1ccccc1 | . | 4 | 0 | -9 | . | . | .
Cc1ccc(C)c(SCC(=O)NC(=O)NC2CCCC2)c1 | . | . | . | -3 | . | . | .
O=C(Nc1ccc(NC(=O)c2cc3ccccc3o2)cc1)c1ccco1 | 70* | -1 | 4 | 3 | 65* | -0.081 | 11
O=S(=O)(c1ccccc1)N1CCN=C1SCc1ccccc1 | 1 | -3 | 2 | 0 | . | . | .
CCCNC(=O)c1noc2c1CCc1ccccc1-2 | -3 | 3 | 2 | -13 | . | . | .
COc1cc(NC(=O)c2ccco2)c(OC)cc1NC(=O)CCC(=O)Nc1cc(C)cc(C)c1 | 97* | 1 | -1 | -1 | 107* | -0.15 | 56*
CN(C)c1nc(N/N=C/c2c[nH]c3ccccc23)nc(N2CCOCC2)n1 | 131* | 0 | -7 | 20 | 86* | 22* | .
CCc1nn2c(N3CCOCC3)cc(C)nc2c1-c1ccc(F)cc1 | 88* | 1 | -5 | 1 | 110* | 0.76 | 2
CCC1Oc2ccc(C)cc2N(CC(=O)NCCN2C(C)CCCC2C)C1=O (stereo not drawn) | -15 | -3 | -11 | 26 | . | . | .
CCN1CCN(C(=O)C2CCN(Cc3cc(Cl)ccc3O)CC2)CC1 | 15 | 0 | 5 | 6 | . | . | .
CCCCN(C(=O)CC(c1ccccc1)c1ccccc1)c1c(N)n(CCC)c(=O)[nH]c1=O | -33 | -5 | -6 | 10 | . | . | .
COc1ccccc1/C=C/C(=O)NCC(=O)N/N=C/c1cc(Br)ccc1OC | 73* | 0 | -26 | -17 | 106* | -1.1 | 18
COc1ccc(C(C(=O)NC(C)(C)C)N(Cc2ccccc2)C(=O)CCC(=O)Nc2cc(C)on2)cc1 (stereo not drawn) | 66* | -1 | -9 | 3 | 70* | -0.48 | 7
Cc1ccc(-c2nc(C=Nc3ccccc3)c(O)o2)cc1 | 10 | 2 | 13 | -2 | . | . | .
CCOc1ccc(CCNC(=O)COc2cc(=O)n(C)c3ccccc23)cc1OCC | 100* | 2 | -11 | -2 | 101* | -0.38 | 8
Cc1cc(C)c2c(N)c(C(=O)Nc3ncc(C)s3)sc2n1 | -9 | 17* | -10 | -2 | . | . | .
CCOc1ccc(CCNC(=O)C2(c3ccccc3)CC2)cc1OCC | 56* | 7 | -21 | -9 | 83* | -0.36 | 13
CN1CCC(=NNC(=O)CSCc2ccccc2)CC1 | . | 1 | -4 | 3 | . | . | .
CCOC(=O)C1CCN(S(=O)(=O)c2cccc(C(=O)Nc3ccccc3)c2)CC1 | -1 | 0 | -7 | 24 | . | . | .
COc1ccc(C=NNc2ccc([N+](=O)[O-])cc2S(=O)(=O)Nc2ccccc2C(=O)O)cc1OC | . | . | . | 16 | . | . | .
SMILES | Lipid droplet | CTSL1 counter | pCIP destab | Arr AP2 block | Hep lipid conf | AML12 tox img | AML12 tox conf
CC1CC(C)CN(C(=O)c2ccc3c(c2NCCO)C(=O)c2ccccc2C3=O)C1 (stereo not drawn) | 91* | 2 | 34 | 2 | 115* | -0.98 | 37
CCOc1ccc(CN(C)C(=O)NNC(=O)c2ccc(C)cc2)cc1OC | 88* | -1 | 18 | 0 | 80* | -1.5 | 8
Cc1cc(C(=O)OC(C)C(=O)Nc2nc(-c3ccccc3)cs2)c(C)o1 (stereo not drawn) | 87* | -1 | 6 | 4 | 111* | -0.8 | 4
CC(=O)Nn1cnc2c(c1=O)C1(CCCC1)Cc1ccccc1-2 | 21 | -1 | -7 | 3 | . | . | .
CCc1nnc(NC(=O)CSc2ccc(-c3nc4ccccc4[nH]3)cn2)s1 | . | 3 | -12 | -2 | . | . | .
O=C1NC(=O)C(=Cc2ccc(Cl)cc2Cl)S1 | . | . | . | 7 | . | . | .
COc1ccc(N=C2C(=Nc3ccc(OC)cc3)N(c3ccc(OC)cc3)C(=S)N2C)cc1 | 58* | -1 | 3 | 1 | 109* | 0.27 | 16
C=C(C)[C@@H]1CC[C@]2(C(=O)O)CC[C@]3(C)C(CCC4[C@@]5(C)CC[C@H](O)C(C)(C)C5CC[C@]43C)C12 (stereo partly drawn) | 58* | 2 | 5 | 1 | 20 | 0.66 | .
O=C1c2ccccc2COc2ccc(O)cc21 | . | 21* | -5 | 13 | . | . | .
Cc1ccc(N2C(=O)C(Cl)=C(N3CCCCCC3)C2=O)cc1 | -13 | 6 | -10 | 38 | . | . | .
N#CC1C(=O)NC(N2CCN(c3ccccc3)CC2)=NC12CCCCC2 (stereo not drawn) | . | 8 | 1 | -9 | . | . | .
Cc1cccc2sc(NC(=O)CN(C)S(=O)(=O)c3cccs3)nc12 | 56* | -1 | 0 | -6 | 95* | -0.78 | 9
O=Nc1c(-c2c(O)[nH]c3cc(Br)ccc23)[nH]c2ccccc12 | 75* | 0 | -9 | 9 | 112* | 2.5 | 67*
COc1ccc2c(c1)-c1c(ssc1=S)C(C)(C)N2S(=O)(=O)c1ccc(C)cc1 | 51* | 1 | -11 | 0 | 61 | 1.3 | .
Cc1ccc(S(=O)(=O)N(C)C)cc1NC(=S)Nc1ccc2cn[nH]c2c1 | 56* | -7 | 0 | 1 | 25 | -0.93 | .
O=C(NCc1ccncc1)c1ccc(Oc2ccccc2)cc1 | 10 | -4 | -7 | 0 | . | . | .
COc1ccccc1NC(=O)N1CCCC1C(=O)Nc1ccc2c(c1)OCO2 (stereo not drawn) | 71* | 0 | -5 | 19 | 71* | 0.22 | 7
